# Reference: PubChem BioAssay AID588760 (Johns Hopkins Ion Channel Center, 2011)
# Calls of active or inactive are those of the source.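 How the source made its calls: active means fitted dose response curve and peak inhibition of the Kir2.1 potassium channel above 30% at some dose; inactive means no dose response or no inhibition at any dose.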
# Molecular target: Inward rectifier potassium channel 2 (Mus musculus) (UniProt P35561)
# Experiment: Kir2.1 channel inhibition, specificity check, SAR follow-up, selectivity assay for KCNK9 inhibitor project, cell-based, FluxOR thallium flux, CRC round 3 (AID 588760)
# Settings: Kir2.1-expressing cells, 20 min; series mostly up to 30 µM
# In short: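 Material: FluxOR-loaded Kir2.1 HEK293 cells | Times: 90 min dye load, 20 min compound, RT | Technique: Kinetic fluorescence of thallium-sensitive dye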
# Sequence of Inward rectifier potassium channel 2 (Mus musculus) (P35561 whole entry, looked up): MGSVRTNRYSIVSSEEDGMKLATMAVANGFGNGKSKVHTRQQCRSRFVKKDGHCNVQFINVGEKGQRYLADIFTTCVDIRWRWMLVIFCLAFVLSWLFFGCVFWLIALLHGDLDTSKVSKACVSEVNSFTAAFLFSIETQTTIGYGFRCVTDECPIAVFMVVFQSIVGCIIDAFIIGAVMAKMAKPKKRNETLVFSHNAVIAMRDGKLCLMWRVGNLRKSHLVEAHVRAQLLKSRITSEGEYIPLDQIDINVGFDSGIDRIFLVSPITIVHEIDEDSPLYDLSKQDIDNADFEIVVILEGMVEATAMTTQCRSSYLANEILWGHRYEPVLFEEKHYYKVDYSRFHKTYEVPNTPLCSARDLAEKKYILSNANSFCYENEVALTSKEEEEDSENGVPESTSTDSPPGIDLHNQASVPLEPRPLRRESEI
row,Compound,outcome
1,CC(CCC1CCCC1)n1c(-c2ccco2)n[nH]c1=S (stereo unspecified),inactive
2,CC(C1CC2CCC1C2)n1c(SC(F)F)nnc1-c1ccco1 (stereo unspecified),inactive
3,CC(C1CC2CCC1C2)n1c(-c2ccccc2F)n[nH]c1=S (stereo unspecified),inactive
4,CC(C1CC2CCC1C2)n1c(-c2ccncc2)n[nH]c1=S (stereo unspecified),inactive
5,COc1ccccc1C(=O)Nc1cc(NC(=O)c2ccccc2C(C)C)ccc1F,inactive
6,CC(C1CC2CCC1C2)n1c(-c2ccco2)n[nH]c1=S (stereo unspecified),inactive
7,S=c1[nH]nc(-c2ccco2)n1C1CC2CCC1C2 (stereo unspecified),inactive
8,COc1cc(OC)cc(-c2n[nH]c(=S)n2C(C)C2CC3CCC2C3)c1 (stereo unspecified),inactive
9,CC(C1CCCCC1)n1c(-c2ccco2)n[nH]c1=S (stereo unspecified),inactive
10,CC(CC1CC2CCC1C2)n1c(-c2ccco2)n[nH]c1=S (stereo unspecified),inactive
11,CC(C1CC2CCC1C2)n1c(-c2ccc(N(C)C)cc2)n[nH]c1=S (stereo unspecified),inactive
12,COc1cccc(-c2n[nH]c(=S)n2C(C)C2CC3CCC2C3)c1OC (stereo unspecified),inactive
13,COc1cccc(-c2nnc(S(C)(=O)=O)n2C(C)C2CC3CCC2C3)c1 (stereo unspecified),inactive
14,C[C@@H](C1CCCCC1)n1c(-c2ccco2)n[nH]c1=S,inactive
15,COc1ccccc1C(=O)Nc1cccc(NC(=O)c2cccc3ccccc23)c1,inactive
16,CC(C1C2CCC1CC2)n1c(-c2ccco2)n[nH]c1=S (stereo unspecified),inactive
17,CC(C)c1ccccc1C(=O)Nc1cccc(NC(=O)c2ccccc2OC(F)(F)F)c1,inactive
18,CC(NC(=O)c1ccco1)C1CC2CCC1C2 (stereo unspecified),inactive
19,CC(C1CC2CCC1C2)n1c(-c2cccnc2)n[nH]c1=S (stereo unspecified),inactive
20,COc1ccc(CCSc2nnc(-c3ccco3)n2C(C)C2CC3CCC2C3)cc1OC (stereo unspecified),inactive
21,CC(C1CC2CCC1C2)n1c(-c2cccc(F)c2)n[nH]c1=S (stereo unspecified),inactive
